# Measured values from ChEMBL document CHEMBL4017523, “Computer-Aided Identification and Lead Optimization of Dual Murine Double Minute 2 and 4 Binders: Structure-Activity Relationship Studies and Pharmacological Activity” (J Med Chem, 2017).
# Calls of active or inactive are those of the source. The calls are words filed in the database; no cut-off is given here.
# What was measured:
# U-87 MG [1] = assay: Antiproliferative activity against human U87MG cells at 1 uM after 24 hrs by MTS assay; format: functional, cell-based; details: U-87MG ATCC
# How it was run: (§1)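 Cells treated for 24 h, either alone or combined with reference MDM2 inhibitor (1 μM) and/or MDM4 inhibitor (1 μM). Drug medium then swapped for fresh medium and growth continued before MTS read-out. Data given as percent of untreated control set to 100% (mean ± SEM, N = 3).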
# [2] = target: T1, Protein Mdm4 (Homo sapiens) (UniProt O15151); assay: Inhibition of MDM4 in human SH-SY5Y cells assessed as increase in MDM2 mRNA levels at 1 uM after 24 hrs by RT-qPCR analysis; format: cell-based
# T1 sequence (whole entry): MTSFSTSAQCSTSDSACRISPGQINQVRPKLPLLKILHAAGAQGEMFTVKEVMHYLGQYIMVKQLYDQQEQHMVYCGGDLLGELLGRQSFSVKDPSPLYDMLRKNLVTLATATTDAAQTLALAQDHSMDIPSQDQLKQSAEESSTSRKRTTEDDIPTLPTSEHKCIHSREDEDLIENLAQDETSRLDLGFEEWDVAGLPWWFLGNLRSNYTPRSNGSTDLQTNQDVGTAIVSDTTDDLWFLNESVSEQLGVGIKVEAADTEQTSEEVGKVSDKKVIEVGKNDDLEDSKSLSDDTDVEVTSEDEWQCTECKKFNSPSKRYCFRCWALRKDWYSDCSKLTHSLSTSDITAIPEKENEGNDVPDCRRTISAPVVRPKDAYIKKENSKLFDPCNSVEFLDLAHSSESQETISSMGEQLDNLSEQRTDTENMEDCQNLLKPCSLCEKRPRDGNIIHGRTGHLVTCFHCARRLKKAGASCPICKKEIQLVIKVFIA
# How it was run: (§2)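 Cells incubated 24 h with agents at 1 μM, alone or combined with MDM2 inhibitor. RNA extracted and MDM2, PUMA and p21 transcripts quantified by real-time RT-PCR. Results reported as fold change versus control (mean ± SEM, N = 3).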
# [3] = target: E3 ubiquitin-protein ligase Mdm2 (Homo sapiens, UniProt Q00987); assay: Inhibition of MDM2 in human U87MG cells assessed as reduction in MDM2 interaction with p53 after 10 mins by quantitative sandwich immune-enzymatic assay; format: cell-based
# E3 ubiquitin-protein ligase Mdm2, sequence (Q00987 whole entry): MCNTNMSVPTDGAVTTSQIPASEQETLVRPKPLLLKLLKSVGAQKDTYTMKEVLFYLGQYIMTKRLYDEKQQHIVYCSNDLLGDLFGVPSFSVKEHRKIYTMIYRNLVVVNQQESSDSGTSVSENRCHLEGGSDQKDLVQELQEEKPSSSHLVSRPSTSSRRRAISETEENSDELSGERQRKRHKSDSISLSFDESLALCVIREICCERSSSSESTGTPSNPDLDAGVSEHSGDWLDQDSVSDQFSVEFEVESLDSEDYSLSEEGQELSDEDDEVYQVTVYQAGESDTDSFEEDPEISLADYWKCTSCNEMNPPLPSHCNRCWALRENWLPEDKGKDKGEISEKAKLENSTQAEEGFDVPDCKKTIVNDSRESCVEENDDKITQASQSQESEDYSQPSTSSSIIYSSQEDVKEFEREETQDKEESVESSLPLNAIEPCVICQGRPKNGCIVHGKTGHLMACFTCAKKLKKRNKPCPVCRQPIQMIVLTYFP
# Protein Mdm4 = target: T2, Protein Mdm4 (Homo sapiens, UniProt O15151); assay: Inhibition of MDM4 in human SH-SY5Y cells assessed as reduction in MDM4 interaction with p53 after 10 mins by quantitative sandwich immune-enzymatic assay; format: cell-based
# T2 sequence (O15151 whole entry): T1 sequence (whole entry)
# [4] = target: T1, Protein Mdm4 (Homo sapiens); assay: Inhibition of MDM4 in human SH-SY5Y cells assessed as accumulation of p53 at 1 uM after 24 hrs in presence of Nutlin-3 by Western blot analysis; format: cell-based
# How it was run: (§3)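 Cells treated 24 h with DMSO control or agents at 1 μM, alone or combined with 1 μM MDM2 inhibitor. Cells lysed in RIPA buffer and run on 8.5% SDS-PAGE. Blots probed overnight at 4 °C with anti-p53 (1:200), using GAPDH as loading control. Bands quantified by densitometry as percent OD versus control (mean ± SEM, N = 2).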
# [5] = target: T1, Protein Mdm4 (Homo sapiens); assay: Inhibition of MDM4 in human SH-SY5Y cells assessed as increase in PUMA mRNA levels at 1 uM after 24 hrs in presence of Nutlin-3 by RT-qPCR analysis; format: cell-based; how it was run: as §2
# [6] = target: T1, Protein Mdm4 (Homo sapiens); assay: Inhibition of MDM4 in human SH-SY5Y cells assessed as increase in p21 mRNA levels at 1 uM after 24 hrs in presence of Nutlin-3 by RT-qPCR analysis; format: cell-based; how it was run: as §2
# [7] = target: T1, Protein Mdm4 (Homo sapiens); assay: Inhibition of MDM4 in human SH-SY5Y cells assessed as accumulation of p53 at 1 uM after 24 hrs by Western blot analysis; format: cell-based; how it was run: as §3
# [8] = target: T1, Protein Mdm4 (Homo sapiens); assay: Inhibition of MDM4 in human SH-SY5Y cells assessed as increase in PUMA mRNA levels at 1 uM after 24 hrs by RT-qPCR analysis; format: cell-based; how it was run: as §2
# [9] = target: T1, Protein Mdm4 (Homo sapiens); assay: Inhibition of MDM4 in human SH-SY5Y cells assessed as increase in p21 mRNA levels at 1 uM after 24 hrs by RT-qPCR analysis; format: cell-based; how it was run: as §2
# SH-SY5Y [10] = assay: Antiproliferative activity against human SH-SY5Y cells at 1 uM after 24 hrs in presence of Nutlin-3 by MTS assay relative to control; format: functional
# How it was run: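 Cells were exposed to compound for 24 h, alone or with 1 μM MDM2 inhibitor. Drug medium was then replaced with fresh medium, and cells grew for a further 3 days before the MTS read-out. Values are % of control (100%), mean ± SEM, N=3. For SH-SY5Y, IC50 came from a sigmoid dose-response fit.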
# SH-SY5Y [11] = assay: Antiproliferative activity against human SH-SY5Y cells at 1 uM after 24 hrs in presence of […] by MTS assay relative to control; format: functional; how it was run: as §1
# SH-SY5Y [12] = assay: Antiproliferative activity against human SH-SY5Y cells after 24 hrs by MTS assay
# SH-SY5Y [13] = assay: Antiproliferative activity against human SH-SY5Y cells at 1 nM to 100 uM after 72 hrs by neutral red dye-based assay; format: functional, cell-based
# How it was run: (§4)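 Cells exposed to DMSO control or test agent at 1 nM to 100 μM for 72 h. Drug medium replaced, then 0.33% neutral red solution added at 10% of medium volume for 2 h at 37 °C. After PBS rinse, dye extracted with 1% glacial acetic acid/50% ethanol in PBS with 10 min shaking. Absorbance read at 540 nm.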
# U-87 MG [14] = assay: Antiproliferative activity against human U87MG cells at 1 nM to 100 uM after 72 hrs by neutral red dye-based assay; format: functional, cell-based; details: U-87MG ATCC; how it was run: as §4
# U-87 MG [15] = assay: Antiproliferative activity against human U87MG derived cancer stem cells after 7 days by MTS assay; format: functional, cell-based; details: U-87MG ATCC
# How it was run: (§5)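 Cancer stem cells isolated by culturing 2.5 × 10^6 tumor cells without serum in NSC medium for 7 days. Treated with test agent (100 nM–10 μM) for 7 days, drug-containing medium renewed every 3 days. Proliferation measured by MTS and expressed as percent of control (mean ± SEM, N = 3).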
# SH-SY5Y [16] = assay: Antiproliferative activity against human SH-SY5Y derived cancer stem cells after 7 days by MTS assay; format: functional, cell-based; how it was run: as §5
# SH-SY5Y [17] = assay: cells; details: Homo sapiens, 24 h, read-out: Activity
Compound,Activity (U-87 MG [1]),inhibition [2],IC50 [3] [µM],IC50 (Protein Mdm4) [µM],inhibition [4],inhibition [5],inhibition [6],inhibition [7],inhibition [8],inhibition [9],Activity (SH-SY5Y [10]) [%],Activity (SH-SY5Y [11]) [%],IC50 (SH-SY5Y [12]) [µM],Activity (SH-SY5Y [13]),Activity (U-87 MG [14]),Activity (U-87 MG [15]),Activity (SH-SY5Y [16]),viability at 1 µM (SH-SY5Y [17]) [%]
CCOc1cc(/C=C2\C(=O)N(c3ccccc3)N=C2C)cc(Cl)c1OCC(=O)OC,inactive,Active,> 1,0.847,Active,Active,Active,Active,inactive,inactive,47.1,–,–,–,–,–,–,–
COc1ccc(C2=N[C@H](c3ccc(Cl)cc3)[C@H](c3ccc(Cl)cc3)N2C(=O)N2CCNC(=O)C2)c(OC(C)C)c1,Active,–,–,–,–,–,–,–,–,–,–,47.1,–,–,–,–,–,–
O=C(CC(c1ccccc1)c1ccccc1)N[C@@H](Cc1ccc(OCCCNc2ccccn2)cc1)C(=O)O,–,–,–,–,–,–,–,–,–,–,–,–,0.356,Active,Active,Dose-dependent effect,Dose-dependent effect,62.4
